Among all 62,000 compounds or so, about 50 (0.08%) were called active.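 The calls were made as follows: active = inhibition above 30% in each of the two pooled mixtures holding the compound, so the lower value exceeds 30%; inactive = the rest.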 This excerpt belongs to a sample that is enriched for actives.
assay: alternative complement pathway inhibitors, primary screen, biochemical, ELISA, human serum, orthogonally pooled compounds (AID 1235); settings: LPS-coated ELISA, C3 deposition, tested in compound mixtures, at 5 µM, stronger effect = higher value;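 also: 0% = serum in Mg-EGTA without compound and 100% = EDTA serum blank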
Procedure, shortened: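 Test system – human serum alternative complement pathway, C3 deposition on LPS-coated wells · Buffer or medium – diluted human serum in Mg2+-EGTA GVB++ · Compound dosing – 5 µM each compound, pools of ten, 50 µM per pool · Schedule – 1 h serum-compound exposure at 37 °C · Measured by – Anti-C3 ELISA, OD 450 nm · Read-out basis – percent inhibition of C3 deposition onto LPS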

inhibition, active:
O=C(CC1NCCNC1=O)Nc1ccc(Oc2ccccc2)cc1 (stereo not given) 32.3%

inhibition, inactive:
CSCCC(NC(=O)C1CCC(C)CC1)C(=O)NCc1ccco1 (stereo not given) 11.6%, COc1ccc(-c2nc3n(c2Br)CCC3)cc1 7.42%, O=P(O)(CN1CCCCC1)CN1CCCCC1 8.65%, CCOC(=O)N1CCN(CC(=O)c2ccc3c(c2)CCN3)CC1 22.3%, O=C1OC(NC(=O)c2ccccc2)C(N2CCOCC2)=C1Cl (stereo not given) 18.5%, COc1ccc(S(=O)(=O)N(CCCN2CCCC2=O)Cc2cc3c(C)ccc(C)c3[nH]c2=O)cc1 5.72%, COc1ccc2c(Cl)c(-c3nnco3)sc2c1 9.28%, CCNS(=O)(=O)c1ccc(NC(=O)Nc2cccc(OC)c2)cc1 27.3%, COc1ccc(CCNC(=O)c2ccco2)cc1 3.87%, Cc1cc2c(=O)n(C)c(SCC(=O)c3cc4ccccc4o3)nc2s1 3.24%, COc1ccc(CCNC(=O)CCn2c(=O)oc3ccccc32)cc1OC 6.83%, COc1ccccc1N1CCN(CCCCOc2ccc(F)cc2)CC1 0.215%, CCc1nnc(NC(=O)CSc2nnc(-c3ccncc3)n2Cc2ccccc2)s1 6.79%, O=C(c1cccc2ccccc12)N1CCN(c2ccccc2F)CC1 18.4%, O=C(O)C1CC(=O)N(Cc2cccnc2)C1 (stereo not given) 15.1%, O=C1c2cccnc2C(=O)N1Cc1cccs1 14.6%, O=C(CSc1nnc(-c2cccs2)n1-c1ccccc1)N1CCN(C(=O)c2ccco2)CC1 13.8%, O=C(Nc1ccc(S(=O)(=O)N2CCCCC2)cc1)c1cnccn1 13.5%, O=C(C(Cc1ccccc1)n1cccc1)N1CCN(C2CCCCC2)CC1 (stereo not given) 14.7%, CS(=O)(=O)N(CC(=O)NCc1ccco1)c1ccc2c(c1)OCO2 -0.135%, CCn1ncc(C2=NOC(C(=O)Nc3ccccc3C(=O)OC)C2)c1C (stereo not given) 12.4%, CCN1C(=O)/C(=C\N2CCN(c3cccc(Cl)c3)CC2)SC1=S 11.5%, Cc1ccc(-c2nc(CS(=O)CC(=O)N3CCN(c4ncccn4)CC3)c(C)o2)cc1 (stereo not given) 22.7%, COCCn1nnnc1C(c1ccccc1Cl)N1CCN(c2ccccc2OC)CC1 (stereo not given) 9.52%, CC(=O)O[C@]1(C(C)=O)CC[C@H]2[C@@H]3C=C(C)C4=CC(=O)CC[C@]4(C)[C@H]3CC[C@@]21C 9.71%, CCn1c(SCC(=O)Nc2ccccc2F)nc2c(c1=O)SC(C)C2 (stereo not given) -1.83%, CCCOc1ccccc1-c1nc(SCCC(=O)O)n[nH]1 24%, Cc1onc(-c2ccccc2Cl)c1C(=O)NCCn1ccc2ccccc21 7.02%, O=C(CC1Nc2ccccc2NC1=O)Nc1ccccc1 (stereo not given) -0.205%, C/C(=N\O)C1(C)N(O)C(C)(C)C(c2ccc(Br)cc2)=[N+]1[O-] (stereo not given) 0.945%, C=C(C)Cn1c(N2CCN(CC)CC2)nc2c1c(=O)[nH]c(=O)n2C -2.46%, Cc1nn(Cc2ccc(Cl)c(Cl)c2)c(C)c1NC(=O)c1cc(C2CC2)on1 14.3%, Cc1c(C(=O)N2CCCc3ccccc32)sc2nc(-c3ccccc3)cn12 16%, O=C(CCCN1C(=O)C2C3C=CC(C3)C2C1=O)N1CCN(c2ccccc2)CC1 (stereo not given) 11.5%, COc1cc(OC)cc(C(=O)NCCSCc2ccco2)c1 4.01%, Cc1ccc(NC(=O)CCNS(=O)(=O)c2ccc3c(c2)oc(=O)n3C)cc1C 15.7%, CNC(=O)CSc1nnc(CCc2ccccc2)n1-c1ccccc1 5.29%, CCOc1ccccc1NC(=O)CCc1ccc(C)o1 9.69%, Cc1ccc2nc(S(=O)(=O)O)[nH]c2c1 -4.08%, O=C(c1cc(-c2ccc(O)cc2)on1)N1CCCc2ccccc21 9.64%, COc1ccc(C2SCCN2S(=O)(=O)c2ccccc2)cc1OC (stereo not given) 21.6%, CCOCCCNC(=O)Cc1cc(=O)[nH]c(=O)[nH]1 26.3%, Cc1ccc(OS(=O)Nc2cccc3nccnc23)cc1 (stereo not given) 10%, Cc1ccc(C)c(N2CCN(S(=O)(=O)c3ccc4c(c3)oc(=O)n4C)CC2)c1 3.29%, Cc1cc(N(C)C)cc(C)[n+]1[O-] 13.5%, CC1C=CCC2C(=O)N(c3cccc(C(=O)N4CCCCCC4)c3)C(=O)C12 (stereo not given) 19%, COc1ccc(OC)c(NC(=O)CC(Cc2ccccc2OC)C(=O)O)c1 (stereo not given) 6.63%, O=C(CSc1nc2cc3c(cc2c(=O)n1CCC1=CCCCC1)OCO3)NCc1ccco1 15.2%, COc1ccccc1CNC(=O)C1CCN(c2nc3ccccc3o2)CC1 -3.35%, COc1cc(Cl)c(C)cc1NC(=O)CSc1nnc(-c2ccco2)n1CC(C)C 10.7%, CCOC(=O)C1CCN(C(=O)C2CCN(S(=O)(=O)c3c(C)noc3C)CC2)CC1 -18.4%, O=C(NCCCN1CCN(c2ccccc2F)CC1)C1CCC(=O)N1C1CCCCC1 (stereo not given) 1.73%, Cc1nc(Nc2ccc3c(c2)OCCO3)c2nnn(Cc3ccccc3Cl)c2n1 1.64%, COc1ccccc1N1CCN(c2nc3ccccc3n3nnnc23)CC1 -4.06%, Cc1cc(C(=O)O)c(S(C)(=O)=O)s1 21.7%, COc1ccc(N(Cc2cc3cc(OC)ccc3[nH]c2=O)S(C)(=O)=O)cc1 -2.02%, CC(=O)NC(Cc1ccc(F)cc1)C(=O)O (stereo not given) 10.5%, CC(C)(O)C#Cc1ccc(C(=O)N2CCC(C(N)=O)(N3CCCCC3)CC2)cc1 0.925%, CCC1SC2=NCCN2C1(O)c1ccc(Cl)cc1 (stereo not given) -4.64%

— PubChem BioAssay AID1235 (PCMD, 2008)
